Measurements as given in ChEMBL document CHEMBL1133361, “Synthesis and biological activity of peptidyl aldehyde urokinase inhibitors” (Bioorg Med Chem Lett, 2000).

Legend:
[1] = Maximum concentration in rat plasma after administration of 50 mg/kg dose through subcutaneous route; conditions: sc
[2] = Area under curve in dog after administration of 20 mg/kg dose through peroral route; assay type: ADME, organism-based, Canis lupus familiaris; set-up: dose 20 mg/kg, route oral; conditions: in vivo, po
Outline: (§1)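 Conscious dogs (n=3) were given a single 20 mg/kg oral dose. Plasma drug levels were quantified by solid-phase extraction followed by HPLC mass spectrometry, and elimination half-life, Cmax and AUC were derived from the plasma concentration-time profile.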

[3] = Apparent terminal elimination half-life in rat plasma after administration of 50 mg/kg dose through subcutaneous route; conditions: sc
[4] = biological target: Urokinase-type plasminogen activator (Homo sapiens, UniProt P00749); test: The compound was tested in vitro for its inhibitory activity against human urokinase enzyme, activity expressed as IC50
[5] = Total concentration in rat plasma after administration of 50 mg/kg dose through subcutaneous route; conditions: sc
[6] = Apparent terminal elimination half-life in dog after administration of 20 mg/kg dose through peroral route; assay type: ADME, organism-based, Canis lupus familiaris; set-up: dose 20 mg/kg, route oral; conditions: in vivo, po
Outline: as §1

[7] = Area under curve in rat plasma after administration of 50 mg/kg dose through subcutaneous route; conditions: sc
[8] = biological target: Tissue-type plasminogen activator (Homo sapiens, UniProt P00750); test: The compound was tested in vitro for its inhibitory activity against human t-PA enzyme, activity expressed as IC50
Outline: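 Human t-PA (1 nM final) was tested for cleavage of chromogenic substrate Pefachrome t-PA. IC50 was taken as the inhibitor concentration giving 50% inhibition of substrate cleavage.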

[9] = Apparent terminal elimination half-life in rat plasma after administration of 50 mg/kg dose through subcutaneous route; assay type: ADME, organism-based; set-up: dose 50 mg/kg, route subcutaneous; conditions: sc
Outline: (§2)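 Rats (n=3) received 50 mg/kg subcutaneously. Plasma was sampled over 24 h after dosing the parent aldehyde, or over 30 h after dosing its carbonate prodrug, with parent and prodrug measured. Levels were quantified by solid-phase extraction and HPLC mass spectrometry, and half-life and Cmax were taken from the concentration-time profile.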

[10] = Maximum concentration in rat plasma after administration of 50 mg/kg dose through subcutaneous route; assay type: ADME, organism-based; set-up: dose 50 mg/kg, route subcutaneous; conditions: sc
Outline: as §2

[11] = biological target: Plasminogen (Homo sapiens, UniProt P00747); test: The compound was tested in vitro for its inhibitory activity against human Plasmin enzyme, activity expressed as IC50
[12] = Maximum concentration in dog after administration of 20 mg/kg dose through peroral route; assay type: ADME, organism-based, Canis lupus familiaris; set-up: dose 20 mg/kg, route oral; conditions: in vivo, po
Outline: as §1

[13] = Apparent terminal elimination half-life in rat plasma after administration of 50 mg/kg dose through subcutaneous route; conditions: sc; remark: listed apart in the source

Chain of Plasminogen (P00747 97-580 limits assumed): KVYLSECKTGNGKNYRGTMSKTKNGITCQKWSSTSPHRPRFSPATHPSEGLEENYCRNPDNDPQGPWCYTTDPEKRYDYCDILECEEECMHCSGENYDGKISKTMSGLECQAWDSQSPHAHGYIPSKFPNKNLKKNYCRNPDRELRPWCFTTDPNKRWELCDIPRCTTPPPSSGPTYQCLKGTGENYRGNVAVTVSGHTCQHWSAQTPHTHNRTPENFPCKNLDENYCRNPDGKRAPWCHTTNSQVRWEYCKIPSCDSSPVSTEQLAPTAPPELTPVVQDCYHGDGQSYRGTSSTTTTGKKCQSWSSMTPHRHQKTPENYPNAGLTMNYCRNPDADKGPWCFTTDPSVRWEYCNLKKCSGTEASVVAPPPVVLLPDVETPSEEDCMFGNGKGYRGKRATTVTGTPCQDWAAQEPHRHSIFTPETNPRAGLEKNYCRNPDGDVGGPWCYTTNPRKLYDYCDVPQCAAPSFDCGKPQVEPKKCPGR
Chain of Plasminogen (P00747 581-810 limits assumed): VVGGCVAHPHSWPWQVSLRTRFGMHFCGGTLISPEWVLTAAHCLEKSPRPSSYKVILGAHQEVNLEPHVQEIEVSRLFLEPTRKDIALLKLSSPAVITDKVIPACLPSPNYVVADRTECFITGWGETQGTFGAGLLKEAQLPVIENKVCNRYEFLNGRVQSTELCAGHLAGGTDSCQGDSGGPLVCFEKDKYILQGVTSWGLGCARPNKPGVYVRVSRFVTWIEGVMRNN
Chain of Tissue-type plasminogen activator (P00750 whole entry): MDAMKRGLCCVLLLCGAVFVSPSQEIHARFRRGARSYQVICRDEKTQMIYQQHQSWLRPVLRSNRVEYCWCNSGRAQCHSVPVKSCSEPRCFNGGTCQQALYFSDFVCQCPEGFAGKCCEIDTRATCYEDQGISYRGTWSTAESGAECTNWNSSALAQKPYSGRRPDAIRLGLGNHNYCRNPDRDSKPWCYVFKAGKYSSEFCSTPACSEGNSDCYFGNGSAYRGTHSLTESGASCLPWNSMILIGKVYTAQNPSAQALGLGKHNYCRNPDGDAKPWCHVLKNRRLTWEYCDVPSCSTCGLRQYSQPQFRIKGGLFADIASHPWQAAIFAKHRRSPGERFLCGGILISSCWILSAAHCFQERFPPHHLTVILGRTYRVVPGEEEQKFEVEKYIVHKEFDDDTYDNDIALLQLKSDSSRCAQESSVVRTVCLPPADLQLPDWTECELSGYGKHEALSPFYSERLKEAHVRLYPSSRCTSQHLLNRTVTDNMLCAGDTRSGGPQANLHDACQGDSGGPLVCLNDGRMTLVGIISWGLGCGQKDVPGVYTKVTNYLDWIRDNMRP

Row | SMILES | IC50 [8] | IC50 [11] | IC50 [4] | further results
1 | CC(C)COC(=O)N[C@H](CO)C(=O)N[C@@H](C)C(=O)N[C@H]1CCCN(C(=N)N)C1O.O=C(O)C(F)(F)F (some centres not stated) | > 2500 nM | 1460 nM | 23.1 nM | Cmax [1]: 4700 ng/mL; AUC [2]: 38900 ng·h/mL; half-life [3]: 5 h; Tmax [5]: 2.33 h; half-life [6]: 0.85 h; AUC [7]: 44500 ng·h/mL; half-life [9]: 5 h; Cmax [10]: 4700 ng/mL; Cmax [12]: 22900 ng/mL
2 | C[C@H](NC(=O)[C@@H](CO)NS(=O)(=O)Cc1ccccc1)C(=O)N[C@H]1CCCN(C(=N)N)C1O (some centres not stated) | > 2500 nM | 275 nM | 5.1 nM | 
3 | C[C@@H](NC(=O)[C@@H](CO)NC(=O)OCc1ccccc1)C(=O)N[C@H]1CCCN(C(=N)N)C1O (some centres not stated) | > 2500 nM | > 2500 nM | > 2500 nM | 
4 | CC(C)COC(=O)N[C@H](COC(=O)O)C(=O)N[C@@H](C)C(=O)N[C@H]1CCCN(C(=N)N)C1O.O=C(O)C(F)(F)F (some centres not stated) |  |  |  | Cmax [1]: 2300 ng/mL; Tmax [5]: 2.67 h; AUC [7]: 38600 ng·h/mL; half-life [13]: 10.7 h
5 | C[C@H](NC(=O)[C@@H](CO)NS(=O)(=O)CCc1ccccc1)C(=O)N[C@H]1CCCN(C(=N)N)C1O (some centres not stated) | > 2500 nM | 367 nM | 3.1 nM | 
6 | N=C(N)N1CCC[C@@H](NC(=O)[C@H]2CCCCN2C(=O)[C@@H](CO)NC(=O)OCc2ccccc2)C1O (some centres not stated) | > 2500 nM |  | 101 nM | 

More lines, main results first:

Row | IC50 [8] | IC50 [11] | SMILES | IC50 [4] | further results
7 | > 2500 nM | 904 nM | C[C@H](NC(=O)[C@@H](CO)NC(=O)OCc1ccccc1)C(=O)N[C@H]1CCCN(C(=N)N)C1O (some centres not stated) |  | 
8 | > 2500 nM | > 2500 nM | C[C@H](NC(=O)[C@@](C)(CO)NC(=O)OCc1ccccc1)C(=O)N[C@H]1CCCN(C(=N)N)C1O (some centres not stated) | > 2500 nM | 
9 | > 2500 nM | 482 nM | N=C(N)N1CCC[C@H](NC(=O)C2CCN2C(=O)[C@@H](CO)NC(=O)OCc2ccccc2)C1O (some centres not stated) | 11 nM | 
10 | > 2500 nM | 1170 nM | C[C@H](NC(=O)[C@@H](CO)NS(=O)(=O)c1ccccc1)C(=O)N[C@H]1CCCN(C(=N)N)C1O (some centres not stated) |  | 
11 | > 2500 nM | 125 nM | N=C(N)N1CCCC(NC(=O)[C@H]2CCCN2C(=O)C(CO)NC(=O)OCc2ccccc2)C1O (some centres not stated) |  | 
12 | > 2500 nM | 699 nM | CC(O)[C@@H](NC(=O)OCc1ccccc1)C(=O)N[C@@H](C)C(=O)N[C@H]1CCCN(C(=N)N)C1O (some centres not stated) | 261 nM | 
